Data: ChEMBL document CHEMBL1144439, “A novel class of in vivo active anticancer agents: achiral seco-amino- and seco-hydroxycyclopropylbenz[e]indolone (seco-CBI) analogues of the duocarmycins and CC-1065” (J Med Chem, 2005)
pIC50: −log10 of the molar value.

Columns and labels:
[1] = The concentration required for inhibiting the growth of the murine B16-F0 melanoma cells by 50%; format: functional; conditions: Mus musculus, B16F0
In short: (§1)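 MTT growth inhibition in murine lines grown in DMEM with 10% FBS, HEPES, glutamine, pen/strep at 37 °C, 5% CO2. Seeded 80 000 cells/well, continuous drug exposure (DMSO stock diluted in DMEM) for 72 h, quadruplicate wells per concentration. MTT added for 4 h, formazan dissolved in acid 2-propanol, read at 570 nm (reference 630 nm). IC50 extrapolated from averaged absorbance curves.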

[2] = tested on: L1210; assay: The concentration required for inhibiting the growth of the murine L1210 leukemia cells by 50%; format: functional, cell-based; conditions: Mus musculus; in short: as §1
[3] = tested on: P815; assay: The concentration required for inhibiting the growth of the murine P815 mastocytoma cells by 50%; format: functional, cell-based; conditions: Mus musculus
In short: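 P815 cells grown in DMEM with 10% FBS, HEPES, glutamine and pen/strep, seeded at 80 000 cells/well. Drug in DMSO/DMEM was added to final concentrations from 1.0 × 10^-12 to 1.0 × 10^-4 M, continuous for 72 h at 37 °C, 5% CO2, in quadruplicate. MTT was added for 4 h and solubilised in acid 2-propanol, read at 570/630 nm. IC50 was extrapolated from mean absorbance curves.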

[4] = tested on: K562; assay: The concentration required for inhibiting the growth of the human K562 chronic myeloid leukemia cells by 50%; format: functional, cell-based
In short: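 Drug exposure was […] in the dark, then cells were washed and plated at 10⁴ cells/well, eight wells per sample, and incubated 4 days. MTT was added for 5 h, formazan dissolved in DMSO and read at 550 nm.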

Row | SMILES | pIC50 [1] | pIC50 [2] | pIC50 [3] | pIC50 [4]
1 | COc1ccc2[nH]c(C(=O)Nc3cc(N)c4ccccc4c3CCCl)cc2c1 | 6.59 | 6.41 |  | 
2 | COc1cc2cc(C(=O)Nc3cc(OCc4ccccc4)c4ccccc4c3CCCl)[nH]c2c(OC)c1OC | < 4.00 | 4.29 |  | 
3 | COc1cc2cc(C(=O)Nc3cc(NCc4ccccc4)c4ccccc4c3CCCl)[nH]c2c(OC)c1OC | 5.27 |  |  | 
4 | COC(=O)c1[nH]c2c(O)cc(NC(=O)c3cc4cc(OC)c(OC)c(OC)c4[nH]3)c(CCCl)c2c1C(=O)OC | 5.17 | 5.38 | 5.27 | 6.60
5 | COc1cc2cc(C(=O)NC3=C(CCCl)CCC(O)=C3)[nH]c2c(OC)c1OC |  |  |  | 5.84
6 | COc1ccc(/C=C/C(=O)Nc2cc(N)c3ccccc3c2CCCl)c(OC)n1 | 7.21 | 6.74 |  | 
7 | COc1cc2cc(C(=O)Nc3cc(N)c4ccccc4c3CCO)[nH]c2c(OC)c1OC | 4.22 | 4.39 |  | 
